Reference: paper PMC10600558 (Molecular Imaging and Radionuclide Therapy, 2023)

Columns and labels:
[1] = tested on: neuroendocrine tumors (NETs); settings: NETTER-1 trial; cited from earlier work
[2] = In vitro stability of [^225Ac]Ac-DOTATATE in saline; assay type: physicochemical; settings: 37 °C, up to 5 h, n=3, slight decrease in stability after 5 h
[3] = In vivo stability in patients' blood and urine samples; settings: RP-HPLC
Outline: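 Samples came from the first 3 patients: blood at 0-10 min and urine up to 3 h post-injection. Blood was precipitated with acetonitrile (1:1) and centrifuged for 5 min at 14,680 rpm, and the supernatant was diluted 1:1 with water. Urine was diluted with water, filtered and analysed immediately. Both went to RP-HPLC, and fractions were gamma-counted (440 keV, [213Bi]) at least 20 h later and plotted by tube number.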

[4] = Excretion from the kidneys after injection; assay type: in vivo; settings: 24 h after injection, 9 patients, mean ± SD, relative to injected activity
Outline: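 Patients received 100-120 kBq/kg of the test radioligand as a slow intravenous injection over 5 min, with arginine/lysine kidney protection. The amount excreted in urine was quantified against standard samples prepared at the time of injection. The excretion rate was expressed relative to injected activity and reported as mean ± standard deviation.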

[5] = Toxicity and side effects according to CTCAE v5.0; assay type: in vivo, patients
Outline: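 Patients were treated as inpatients with amino-acid renal protection and ondansetron premedication. Vital signs were recorded every 60 min for 5 h, and complaints were tracked for 24 h. Adverse events were graded by CTCAE v5.0 three months after each cycle. Haematological, renal and liver values before versus after the last cycle were compared by Wilcoxon rank sum test and reported as mean ± standard deviation, with p<0.05 taken as significant.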

[6] = [^68Ga]Ga-DOTATATE uptake of parotid glands; assay type: in vivo, patients; settings: [^68Ga]Ga-DOTATATE PET/CT
Outline: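 Parotid SUVmax was read on [68Ga]Ga-DOTATATE PET/CT at baseline and after cycles of treatment. Pre/post values were compared by Wilcoxon rank sum test and reported as mean ± standard deviation, with p<0.05 taken as significant.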

[7] = tested on: metastatic neuroendocrine tumors (NETs); experiment: Response evaluation by [^68Ga]Ga-DOTATATE PET/CT and RECIST 1.1; assay type: in vivo, patients; settings: [^68Ga]Ga-DOTATATE PET/CT three months after treatment, n=9 evaluated
Outline: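 Treatment was 100-120 kBq/kg given intravenously over 5 min. Response was read on [68Ga]Ga-DOTATATE PET/contrast-enhanced CT within 4 weeks before and 12-16 weeks after treatment, repeated 12-18 weeks after each cycle until progression or death, and scored by RECIST 1.1 on the ceCT. PFS ran from the first administration and was estimated by Kaplan-Meier. Response comparisons used chi-square, with p<0.05 taken as significant.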

NET = settings: recent study of the same group; cited from earlier work
[8] = CTCAE v5.0, 8 patients analysed, n=1 (grade 2, after 3 cycles)

Substance | estimated median progression-free survival (PFS) [1] [months] | RP-HPLC profile of saline incubation samples [2] | time stable in vivo (urine and blood samples) ([3]; first 3 patients, blood 0-10 min, urine up to 3 h after injection) [h] | time remained stable in urine ([3]; patient urine samples up to 3 h after injection) | mean excretion rate from the kidneys [4] [%] | hematotoxicity rate [5, 8] [%] | nephrotoxicity rate [5, 8] [%] | grade 3-4 toxicities ([5]; CTCAE v5.0, mean activity 8.2±0.6 MBq per cycle, 1-3 cycles) | lymphocyte count ([5]; all patients, p<0.05) | acute side effects during the injection ([5]; nausea or vomiting, slow injection over 5 min, 100-120 kBq/kg) | xerostomia ([5]; patient complaints) | mean parotid SUVmax after two cycles ([6]; n=6, baseline 2.98±0.96, p=0.73) | mean parotid SUVmax after the first cycle ([6]; n=9, baseline 2.98±0.96, p=0.93) | progressive disease ([7]; n=1) [%] | partial response (PR) ([7]; n=4) [%] | disease control rate (NET) [%]
[^177Lu]Lu-DOTATATE | 40 |  |  |  |  |  |  |  |  |  |  |  |  |  |  | 
[^225Ac]Ac-DOTATATE |  | single radioactivity peak | ≥ 3 | up to 3 h | 56±9.7 | 12.5 | 12.5 | No grade 3-4 toxicities | transient decrease | did not observe any acute side effects | did not complain of xerostomia | 2.48±0.59 | 2.07±0.93 | 11 | 44.4 | 79.8
